D1 mod – D1 CRE-luciferase signal change, two-sided – cell-based, HEK293 D1, dopamine EC30, D1 allosteric modulator project, primary screen; D(1A) dopamine receptor (Homo sapiens), P21728; dopamine EC30 potentiation; actives deviate in either direction; B-score at 10 µM; 58,000 compounds, 5.9% hits;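 active = luminescence count or its row- and column-corrected plate score outside the 99.7% band of the plate's sample wells, on either side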
M1 ag – M1 muscarinic receptor agonists, primary screen, CHO-M1 cells, Fluo-4 calcium, agonist mode; AID 626, 2007; Fluo-4 calcium fluorescence; active compounds read high; Muscarinic acetylcholine receptor M1; 64,000 compounds, 3% hits; B-score at 10 µM;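 active = fluorescence rise, raw or as B-score row- and column-corrected plate score, outside the 99.7% band of its plate's samples, either direction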
TNAP act mid DEA – human TNAP enzyme activators, primary screen, biochemical, luminescent, intermediate phosphate acceptor level | Alkaline phosphatase, tissue-nonspecific isozyme (Homo sapiens), P05186 | purified TNAP, CDP-star luminescence, 100 mM DEA, 30 min; active compounds read high; scale: 0 levamisole-inhibited, 1 vehicle-only enzyme | activation factor at 20 µM | 64,000 tested, under 10 active | AID 813, 2007;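 active = activation factor of at least 2 at 20 µM, relative to controls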
S1P3 agonist – human S1P3 receptor agonists, primary screen, cell-based, primary and confirmation, NFAT-BLA reporter; activation, % at 4.5 µM; 60,000 compounds, 0.1% hits; S1P3 NFAT-BLA reporter cells, agonism, FRET ratio; relative to 1 µM S1P, basal subtracted; Sphingosine 1-phosphate receptor 3 (Homo sapiens), Q99500; AID 373, 2006;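 active = activation above the screen-wide mean plus 3 SD, cut at about 4.5% in these data, passing the limit was not always enough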
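material = human S1P3 NFAT-BLA reporter CHO cells | schedule = 4 h compound at 37 °C, 2 h substrate at RT | measured by = fluorescent BLA substrate, ex 405 nm, em 460/535 nm ratio | controls = 1 µM S1P reference | replication = primary once, confirmation triplicate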
S1P1 ag pot – S1P1 agonists and agonism potentiators, primary screen, cell-based, primary and confirmation screens, CRE-bla reporter | Sphingosine 1-phosphate receptor 1 (Homo sapiens), P21453 | S1P1 CRE-bla cells, forskolin, beta-lactamase FRET, potentiator mode; S1P1 agonist co-added at EC20, 2 nM; 100% = saturating reference agonist, 0% = basal | activation, % at 9.5 µM | 56,000 compounds, 0.57% hits;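 active = activation above a cutoff set at the mean activation of all tested compounds plus 3 SD, cut at about 54% in these data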;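 also: forskolin at 4 µM as EC80 and the EC20 agonist is SEW2871; 100% = SEW2871 at its EC100 plus forskolin at EC80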
M1 antag – antagonists of rat M1 muscarinic receptor; Muscarinic acetylcholine receptor M1 (Rattus norvegicus), P08482; CHO-M1 cells, Fluo-4 calcium, ACh EC80 antagonist mode; active compounds read low; B-score at 10 µM; 64,000 compounds, 3.4% hits; AID 628, 2007;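 active = calcium fluorescence response, raw or row-and-column corrected B-score, differing from the plate sample mean either way at a set confidence level, mostly lower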
Target sequence (P08482 whole entry, looked up): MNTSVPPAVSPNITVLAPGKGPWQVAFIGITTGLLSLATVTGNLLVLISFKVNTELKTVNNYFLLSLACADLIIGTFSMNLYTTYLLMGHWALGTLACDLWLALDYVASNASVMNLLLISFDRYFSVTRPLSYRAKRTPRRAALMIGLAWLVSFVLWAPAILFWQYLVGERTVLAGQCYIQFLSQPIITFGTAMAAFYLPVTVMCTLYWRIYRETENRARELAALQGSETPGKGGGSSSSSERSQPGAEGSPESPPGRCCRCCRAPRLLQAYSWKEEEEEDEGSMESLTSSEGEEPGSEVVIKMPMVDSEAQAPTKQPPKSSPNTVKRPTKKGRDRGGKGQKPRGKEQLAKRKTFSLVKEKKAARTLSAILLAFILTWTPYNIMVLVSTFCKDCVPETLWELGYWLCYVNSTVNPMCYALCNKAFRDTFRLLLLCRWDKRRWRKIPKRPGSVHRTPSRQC
M1 antag conf – rat M1 muscarinic receptor antagonists, confirmation, CHO cells, Fluo-4 calcium, duplicate; shares compounds with M1 antag; 1,700 compounds, 43% hits; ACh EC80 antagonism; active compounds read low; calcium response (max-min fluorescence) at 10 µM;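 active = calcium response below the same-plate mean of wells given acetylcholine alone at its 80%-effect dose, minus 3 SD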;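 also: raw fluorescence intensity difference in arbitrary instrument units and not normalized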
mGluR4 antag – human mGluR4 response to M1 antagonist hits, M1 allosteric modulator project, cell-based, antagonist mode, secondary assay 1 | CHO-mGluR4 calcium flux, Fluo-4 fluorescence, glutamate EC80; active compounds read low | 1,700 compounds, 0.9% hits | shares compounds with M1 antag | fluorescence response (max-min) at 10 µM | AID 678, 2007;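 active = fluorescence response below the plate's average for near-maximal glutamate wells, less 3 SD of those wells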;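 also: raw unnormalized fluorescence span taken in the window right after glutamate addition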
* = called active by the depositor; . = no result given. A selection: hits, their analogues and other compounds. The true share with any hit is near 11%.

SMILES	D1 mod	M1 ag	TNAP act mid DEA	S1P3 agonist	S1P1 ag pot	M1 antag	M1 antag conf	mGluR4 antag
COc1cccc(CNC(=O)CCNS(=O)(=O)c2cccs2)c1	-0.96	0.00402	1	.	.	0.246	.	.
CCCCS(=O)(=O)/C=C\C1C2C=CC(C2)C1S(=O)(=O)CCCC (stereo not given)	-0.216	-0.018	0.8	-1.1	-17.3	0.216	.	.
COc1ccc2cc(CN(CCO)C(=O)c3ccccc3F)c(=O)[nH]c2c1	-0.232	-0.00747	0.9	.	.	-2.73*	670	249
COc1cccc(OC)c1OCCCSc1nc(C)cc(=O)[nH]1	0.106	-0.339	0.8	0.2	.	-0.0862	.	.
Cc1ccccc1N(Cc1nnc2n1CCCCC2)C(=O)Nc1ccccc1	-0.247	-0.667	0.9	-0.2	-1.7	0.964	.	.
CC(=O)Oc1ccc2c(c1)c(C(C)=O)c(C)n2C	0.0174	-0.419	0.9	-0.8	1.2	0.0189	.	.
CCn1cc(C(=O)NCC2CCCO2)c(=O)c2cc(S(=O)(=O)N3CCCCCC3)ccc21 (stereo not given)	-0.153	0.0298	1	-0.3	-0.7	0.263	.	.
Clc1cccc2sc(N3CCCCC3)nc12	0.622	1.45	1	-0.5	-25.1	-0.723	.	.
CCN(CC)CCCNC(=O)c1c(O)c2c([nH]c1=O)CCCC2	-0.812	-1.04	0.9	0.9	1.5	-0.612	.	.
Cc1ccc(-c2nc(CSCC(=O)NCCN3CCN(Cc4ccccc4)CC3)c(C)o2)cc1	-1.3	0.0192	.	-1.3	25.4	-5.35*	423*	253
O=C(Cn1ncc2c(=O)oc3ccccc3c21)Nc1nc2ccccc2s1	0.0117	-0.765	0.8	-1.0	-24.7	0.0294	.	.
CCCn1cnc2cc(NCc3cccc(OC)c3)ccc21	-0.192	-0.169	1	-0.9	-0.3	-2.39*	397*	189
COCCN(C(=O)CCC(=O)Nc1ccccn1)C(C(=O)NC1CCCC1)c1ccc(OC)cc1 (stereo not given)	.	-0.285	0.8	0.6	-0.9	0.211	.	.
COc1cccc(C(=O)Cn2c(N3CCCCC3)nc3c2c(=O)n(C)c(=O)n3C)c1	-0.293	0.373	0.9	-1.0	6.2	-0.559	.	.
Cn1nc(-c2ccc(Cl)cc2)c2cc(C(=O)NCCCN3CCCC3)sc21	-1.45	-0.595	0.9	0.0	-53.4	-1.73	.	.
COc1cccc(C(=O)Cn2c(=N)n(C)c3ccccc32)c1	-0.492	-0.302	0.9	-1.2	-7.5	-4.95*	443*	258
Cc1ccc(-c2nnc(N3CCN(C(=O)CSc4ncn[nH]4)CC3)c3ccccc23)cc1	-1.9	0.971	0.9	-0.9	20.8	-2.9*	484	225
CN1C(=O)N(C)C2C1NC(=O)N2C (stereo not given)	-0.439	-0.573	1	-1.1	-3.5	-9.15*	521	214
COc1ccc2[nH]c(=O)c(CN(C)C(=O)COc3ccccc3)cc2c1	0.896	0.0171	0.9	-0.4	5.2	-9.03*	665	219
COc1ccc(C(NC(N)=O)c2ccccc2)cc1 (stereo not given)	-0.0373	0.0274	0.9	-1.0	-4.1	0.0111	.	.
C=CCNc1nc(N2CCCCC2)c(C#N)c2c1CN(Cc1ccccc1)CC2	.	1.79	0.9	-2.7	-34.0	-0.592	.	.
CC1(C)NC(=O)N(CC(O)COc2cc3ccccc3cc2C(=O)N2CCCCC2)C1=O (stereo not given)	.	0.494	0.9	-4.3	-14.2	-2.98*	638	243
Cc1cc2ncn(/N=C/c3cc(Br)ccc3O)c2cc1C	-0.0104	0.0396	0.9	-0.6	-11.1	0.69	.	.
C#CCNc1cc(C)nc2ncnn12	-0.0822	-0.252	1	0.2	-2.0	-1.43	.	.
COCCCNc1nc2c(c(=O)[nH]c(=O)n2C)n1CC(O)COc1ccccc1C (stereo not given)	0.192	-0.29	1	-0.4	-17.4	-3.57*	594	241
SMILES	D1 mod	M1 ag	TNAP act mid DEA	S1P3 agonist	S1P1 ag pot	M1 antag	M1 antag conf	mGluR4 antag
CC1CCCN(C(C(=O)Nc2ccc3c(c2)OCO3)c2ccccc2)C1 (stereo not given)	-0.854	0.156	0.9	-0.4	33.6	-4.97*	479*	253
COc1ccc(-c2nc3n(n2)C(c2ccccc2Cl)C(C(N)=O)=C(C)N3)cc1 (stereo not given)	-0.00196	0.341	0.7	0.2	-16.4	-2.97*	626	245
CC(C)N(Cc1ccccc1)C(=O)COC(=O)c1ccc2c(c1)OCCO2	0.761	-0.31	0.9	.	.	-0.326	.	.
Cn1c(=O)n(Cc2ccc(F)cc2)c(=O)c2c1nc1n2CCCN1Cc1ccccc1	-0.235	0.929	0.8	-0.9	3.2	-0.423	.	.
CCOC(=O)c1cnc(SCc2nc(N)nc(Nc3ccc(C)cc3)n2)nc1N	2.3	-0.824	1	-0.8	-8.0	0.372	.	.
CCCCc1c(C)nn(-c2nnc3c4ccccc4n(CC)c3n2)c1C	-1.4	-0.325	1.1	-0.2	-51.2	-2.7*	591	186
CCN(CC(=O)NCCc1ccc(S(N)(=O)=O)cc1)Cc1nc2ccccc2c(=O)[nH]1	.	0.0301	1	-0.2	-21.1	-2*	636	238
CCOc1ccccc1NC(=O)c1cc(CC(C)C)oc1C	-0.535	-0.291	0.9	-0.3	.	-2.41*	650	241
O=C(CCC(=O)N(Cc1ccco1)C(C(=O)NC1CCCC1)c1ccncc1)Nc1cccnc1 (stereo not given)	0.00878	-0.0322	0.9	-0.3	108.6	0.00579	.	.
CCOc1cc(C(=O)OCc2ccc(C(=O)OC)o2)cc(Br)c1OC	0.383	-0.382	0.9	-1.3	14.4	-0.616	.	.
CCCCOc1ccc(CN2CCCCC2)cc1	0.0473	-0.26	0.9	-1.5	-11.8	-5.12*	283*	262
COc1ccccc1-c1c(C)nn2c(N3CCCCCC3)cc(C)nc12	-1.79	-0.445	1	1.1	-25.8	-2.53*	624	207

Compound activity (PubChem)
